In ChEMBL document CHEMBL4390681, “Novel allosteric covalent inhibitors of bifunctional Cryptosporidium hominis TS-DHFR from parasitic protozoa identified by virtual screening” (Bioorg Med Chem Lett, 2019):
Numbering of substitutions follows the chain as printed. Calls of active or inactive are those of the source. The rule behind the calls is not given here.

B1: Bifunctional dihydrofolate reductase-thymidylate synthase (Cryptosporidium hominis), A0A0S4TER9 (protein)
chain: MSEKNVSIVVAASVLSSGIGINGQLPWSISEDLKFFSKITNNKCDSNKKNALIMGRKTWDSIGRRPLKNRIIVVISSSLPQDEADPNVVVFRNLEDSIENLMNDDSIENIFVCGGESIYRDALKDNFVDRIYLTRVALEDIEFDTYFPEIPETFLPVYMSQTFCTKNISYDFMIFEKQEKKTLQNCDPARGQLKSIDDTVDLLGEIFGIRKMGNRHKFPKEEIYNTPSIRFGREHYEFQYLDLLSRVLENGAYRENRTGISTYSIFGQMMRFDMRESFPLLTTKKVAIRSIFEELIWFIKGDTNGNHLIEKKVYIWSGNGSKEYLERIGLGHREENDLGPIYGFQWRHYNGEYKTMHDDYTGVGVDQLAKLIETLKNNPKDRRHILTAWNPSALSQMALPPCHVLSQYYVTNDNCLSCNLYQRSCDLGLGSPFNIASYAILTMMLAQVCGYEPGELAIFIGDAHIYENHLTQLKEQLSRTPRPFPQLKFKRKVENIEDFKWEDIELIGYYPYPTIKMDMAV

Biological target: T1, Bifunctional dihydrofolate reductase-thymidylate synthase (Cryptosporidium hominis) (UniProt A0A0S4TER9)
T1 sequence (whole entry): B1 chain
Experiment: (§1) Inhibition of recombinant Cryptosporidium hominis TS-DHFR expressed in Escherichia coli PA414 assessed as reduction in DHFR steady state activity at 500 uM using [3',5',7,9-3H]-H2folate as substrate preincubated for 10 mins before NADPH addition for 5 mins followed by substrate addition and measured after 5 mins by NADPH based radiometric chemical quench assay relative to control
Conditions: not given
Outline: (§2)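 Radiometric DHFR steady-state activity assay on recombinant ChTS-DHFR. Compound was incubated with the enzyme for 10 min before the reaction was started. Single-point screen was at 500 µM, and dose-dependence was also assessed. Activity is expressed as percent of control.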

Molecule	inhibition [%]
CCOC(=O)C(=CNNC(=O)[C@@H]1[C@@H](C(=O)O)[C@H]2C=C[C@@H]1C2)C(=O)OCC	-4.4
Nc1cccc(NC(=O)c2ccccc2O)c1	-1.3
O=C(NNC(=O)c1ccccc1CO)c1ccc(Cl)c(Cl)c1	21.2
O=C(Nc1cccc(Cl)c1)c1cc(Cl)ccc1O	54
O=C(Nc1ccccc1O)c1ccc(Br)cc1O	-0.176
COc1cc(C(F)(F)F)c(C(N)=O)cn1	0.29
Oc1nc2ccccc2nc1O	-2.6
O=C(O)C[C@@H]1SC(c2ccc3c(c2)OCO3)=NC1=O	-0.67
O=C(Nc1cc(Cl)cc(Cl)c1)c1ccccc1O	9.8
Cc1cc(Br)ccc1NC(=S)Nc1cccc(NC(=O)c2ccccc2O)c1	52.2
O=C(Nc1cc(Cl)cc(Cl)c1)c1cc(Br)ccc1O	49
CCOC(=O)C1=C(C)NC(C)=C(C(=O)OCC)C1c1ccc2c(c1)OCO2	-7.9
O=C(Nc1ccc(Br)cc1)c1ccccc1O	8.8
O=C(Nc1ccc(Cl)cc1)c1cc(Br)ccc1O	11.1
O=C(Nc1ccc(F)c(Cl)c1)c1cc(Br)ccc1O	61
Nc1cc(NC(=O)c2ccccc2O)ccc1Cl	-1.3
COc1ccc(Br)c(OC)c1C(=O)NC(=O)Nc1cc(Cl)cc(Cl)c1	7.9
O=C(Nc1ccc(F)cc1)c1cc(Br)ccc1O	20
NCc1ccc(NC(=O)c2ccccc2O)cc1	1.1
O=C(Nc1cc(C(F)(F)F)cc(C(F)(F)F)c1)c1cc(Br)ccc1O	24.4
Cc1cc2c(cc1C)N[C@H](C)CC(=O)N2	-3.8
O=C(NCc1cccs1)c1ccc2nccnc2c1	2
NC(=S)Cc1c(Cl)sc2ccc(Cl)cc12	32.6
O=c1ccn([C@H]2C[C@H](O)[C@@H](CO)O2)c(=O)[nH]1	-5.3
Cc1ccc(C(=O)Nc2cc(Cl)cc(Cl)c2)c(O)c1	61
O=C(Nc1ccc(Cl)cc1)c1cc(I)ccc1O	47
O=C1NC(=S)NC(=O)C1=Cc1c[nH]c2ccccc12	-1.6
O=C(O)c1nccnc1-c1nc(=O)c2ccccc2[nH]1	-4.4
CC(=O)C[C@@]1(O)C(=O)Nc2ccc(F)cc21	-6
CNC(=O)c1ccc(NC(=O)c2ccccc2O)cc1	14.7

Same assay, conditions: TDE = time-dependent effect

Molecule	inhibition
O=C(Nc1cccc(S)c1)c1cc(Br)ccc1O	Tde

Tested on: Cryptosporidium hominis
Experiment: Ratio of inhibition of recombinant Cryptosporidium hominis TS-DHFR Cys44Ser mutant expressed in Escherichia coli PA414 to inhibition of recombinant Cryptosporidium hominis TS-DHFR expressed in Escherichia coli PA414
Conditions: not given

Molecule	Ratio
Cc1ccc(C(=O)Nc2cccc(S)c2)c(O)c1	2

Biological target: T1, Bifunctional dihydrofolate reductase-thymidylate synthase (Cryptosporidium hominis)
Experiment: as §1, with “activity” for “activity at 500 uM”
Conditions: not given
Outline: as §2

Molecule	inhibition
O=C(Nc1cccc(Cl)c1)c1cc(Cl)ccc1O	Dose-dependent effect
Cc1cc(Br)ccc1NC(=S)Nc1cccc(NC(=O)c2ccccc2O)c1	Dose-dependent effect
O=C(Nc1cc(Cl)cc(Cl)c1)c1cc(Br)ccc1O	Dose-dependent effect
O=C(Nc1ccc(F)c(Cl)c1)c1cc(Br)ccc1O	Dose-dependent effect
Cc1ccc(C(=O)Nc2cc(Cl)cc(Cl)c2)c(O)c1	Dose-dependent effect
O=C(Nc1ccc(Cl)cc1)c1cc(I)ccc1O	Dose-dependent effect

Compound: Cc1cc(Br)ccc1NC(=S)Nc1cccc(NC(=O)c2ccccc2O)c1
Experiment: (§3) Mixed noncompetitive inhibition of recombinant Cryptosporidium hominis TS-DHFR expressed in Escherichia coli PA414 assessed as substrate Km at 250 uM using varying levels of [3',5',7,9-3H]-H2folate as substrate preincubated for 10 mins before NADPH addition for 5 mins followed by substrate addition and measured after 5 mins by Lineweaver-Burk plot analysis (reference value: 1.2 +/- 0.2 uM)
Conditions: not given

Molecule	Km [µM]
B1	1.4

Tested on: T2, Bifunctional dihydrofolate reductase-thymidylate synthase (Cryptosporidium hominis), A0A0S4TER9 [C44S]
T2 sequence (whole entry): B1 chain with C44S
Experiment: as §1, with “TS-DHFR Cys44Ser mutant” for “TS-DHFR”, “16 hrs” for “10 mins”
Conditions: not given
Outline: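 Wild-type and Cys44Ser mutant ChTS-DHFR, each incubated 16 h with compound before the radiometric DHFR reaction was started. Read-out was percent DHFR activity.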

Molecule	inhibition
Cc1ccc(C(=O)Nc2cccc(S)c2)c(O)c1	38%
O=C(Nc1cccc(S)c1)c1cc(Br)ccc1O	inactive
Cc1ccc(C(=O)Nc2cc(Cl)cc(Cl)c2)c(O)c1	inactive

Biological target: T1, Bifunctional dihydrofolate reductase-thymidylate synthase (Cryptosporidium hominis)
Experiment: Inhibition of recombinant Cryptosporidium hominis TS-DHFR expressed in Escherichia coli PA414 assessed as decrease in TS activity
Conditions: not given

Molecule	inhibition
Cc1cc(Br)ccc1NC(=S)Nc1cccc(NC(=O)c2ccccc2O)c1	inactive

Compound: Cc1cc(Br)ccc1NC(=S)Nc1cccc(NC(=O)c2ccccc2O)c1
Experiment: as §3, with “Kcat” for “Km”, “100” for “250”, “2.17” for “1.2”, “0.04 /s)” for “0.2 uM)”
Conditions: not given

Molecule	kcat [s⁻¹]
B1	1.9

Compound: Cc1cc(Br)ccc1NC(=S)Nc1cccc(NC(=O)c2ccccc2O)c1
Experiment: as §3, with “100” for “250”
Conditions: not given

Molecule	Km [µM]
B1	1.3

Tested on: not listed separately
Experiment: Solubility of the compound at >500 uM
Assay type: physicochemical
Conditions: not given

Molecule	solubility
O=C(Nc1cccc(Cl)c1)c1cc(Cl)ccc1O	Insoluble
Cc1cc(Br)ccc1NC(=S)Nc1cccc(NC(=O)c2ccccc2O)c1	Insoluble
O=C(Nc1cc(Cl)cc(Cl)c1)c1cc(Br)ccc1O	Insoluble
O=C(Nc1ccc(F)c(Cl)c1)c1cc(Br)ccc1O	Insoluble
Cc1ccc(C(=O)Nc2cc(Cl)cc(Cl)c2)c(O)c1	Insoluble
O=C(Nc1ccc(Cl)cc1)c1cc(I)ccc1O	Insoluble

Biological target: T3, Dihydrofolate reductase (Homo sapiens) (UniProt P00374)
T3 sequence (whole entry): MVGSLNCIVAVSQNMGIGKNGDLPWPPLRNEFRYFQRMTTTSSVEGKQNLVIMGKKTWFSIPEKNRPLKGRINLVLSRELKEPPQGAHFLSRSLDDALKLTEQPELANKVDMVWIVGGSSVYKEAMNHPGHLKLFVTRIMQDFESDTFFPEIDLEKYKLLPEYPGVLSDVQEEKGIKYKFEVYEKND
Experiment: Inhibition of human DHFR assessed as decrease in DHFR steady state activity at 500 uM using [3',5',7,9-3H]-H2folate as substrate preincubated for 16 hrs before NADPH addition incubated for 5 mins followed by substrate addition and measured after 5 mins by NADPH based radiometric chemical quench assay relative to control
Conditions: not given
Outline: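 Radiometric DHFR steady-state assay with human DHFR. Compound and enzyme were incubated for 16 h before the reaction was started. Percent inhibition was read relative to control.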

Molecule	inhibition
Cc1ccc(C(=O)Nc2cccc(S)c2)c(O)c1	inactive
O=C(Nc1cccc(S)c1)c1cc(Br)ccc1O	95%

Biological target: T1, Bifunctional dihydrofolate reductase-thymidylate synthase (Cryptosporidium hominis)
Experiment: as §1, with “1 hr to 72 hrs” for “10 mins”
Conditions: TDE = time-dependent effect
Outline: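 Compound at 500 µM was incubated with ChTS-DHFR for 1 h, 16 h, 48 h or 72 h before the radiometric DHFR reaction was initiated, to follow time-dependent inhibition. The standard assay uses a 10 min incubation.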

Molecule	inhibition
Cc1ccc(C(=O)Nc2cccc(S)c2)c(O)c1	Tde
O=C(Nc1cccc(S)c1)c1cc(Br)ccc1O	Tde

Biological target: T1, Bifunctional dihydrofolate reductase-thymidylate synthase (Cryptosporidium hominis)
Experiment: as §3, with “Kobs” for “substrate Km”, “100” for “250”, “using varying levels of [3',5',7,9-3H]-H2folate as substrate” left out, “1.98” for “1.2”, “0.09 /s)” for “0.2 uM)”
Conditions: not given

Molecule	K [s⁻¹]
Cc1cc(Br)ccc1NC(=S)Nc1cccc(NC(=O)c2ccccc2O)c1	1.6

Biological target: T1, Bifunctional dihydrofolate reductase-thymidylate synthase (Cryptosporidium hominis)
Experiment: as §3, with “Kobs” for “substrate Km”, “using varying levels of [3',5',7,9-3H]-H2folate as substrate” left out, “1.98” for “1.2”, “0.09 /s)” for “0.2 uM)”
Conditions: not given

Molecule	K [s⁻¹]
Cc1cc(Br)ccc1NC(=S)Nc1cccc(NC(=O)c2ccccc2O)c1	1.33

Compound: Cc1cc(Br)ccc1NC(=S)Nc1cccc(NC(=O)c2ccccc2O)c1
Experiment: as §3, with “Kcat” for “Km”, “2.17” for “1.2”, “0.04 /s)” for “0.2 uM)”
Conditions: not given

Molecule	kcat [s⁻¹]
B1	1.2
